1 molecule from ChEMBL document CHEMBL4033795, “Design, Synthesis, and Structure-Activity Relationship Study of 2-Oxo-3,4-dihydropyrimido[4,5- d]pyrimidines as New Colony Stimulating Factor 1 Receptor (CSF1R) Kinase Inhibitors” (J Med Chem, 2018) can be followed below.

The species named for series [1] is Homo sapiens. In words: Selectivity ratio of IC50 for recombinant human wild type GST-tagged EGFR cytoplasmic domain (668 to 1210 residues) expressed in baculovirus to IC50 for recombinant human His-tagged CSF1R cytoplasmic domain (538 to 910 residues) expressed in baculovirus. A digest of the protocol:
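Z′-Lyte FRET assay with CSF1R or EGFR and 2 μM Tyr4 peptide substrate in 1× kinase buffer. ATP was supplied as a 100 μM solution, a stock and not the final concentration. Compounds were 3-fold serially diluted in DMSO. Reaction ran 1 h at room temperature, followed by 1 h development and a stop reagent. Phospho-peptide, no-ATP and DMSO controls were included. IC50 by curve fitting; mean of at least three independent experiments.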

For series [2], the target named is Fibroblast growth factor receptor 4 (Homo sapiens, UniProt P22455). Kind of series: Inhibition of cytoplasmic recombinant human His-tagged FGFR4 ([…] residues) expressed in baculovirus using tyr4 peptide as substrate after 1 hr by FRET-based Z'-Lyte assay.
Sequence of Fibroblast growth factor receptor 4 (P22455 whole entry): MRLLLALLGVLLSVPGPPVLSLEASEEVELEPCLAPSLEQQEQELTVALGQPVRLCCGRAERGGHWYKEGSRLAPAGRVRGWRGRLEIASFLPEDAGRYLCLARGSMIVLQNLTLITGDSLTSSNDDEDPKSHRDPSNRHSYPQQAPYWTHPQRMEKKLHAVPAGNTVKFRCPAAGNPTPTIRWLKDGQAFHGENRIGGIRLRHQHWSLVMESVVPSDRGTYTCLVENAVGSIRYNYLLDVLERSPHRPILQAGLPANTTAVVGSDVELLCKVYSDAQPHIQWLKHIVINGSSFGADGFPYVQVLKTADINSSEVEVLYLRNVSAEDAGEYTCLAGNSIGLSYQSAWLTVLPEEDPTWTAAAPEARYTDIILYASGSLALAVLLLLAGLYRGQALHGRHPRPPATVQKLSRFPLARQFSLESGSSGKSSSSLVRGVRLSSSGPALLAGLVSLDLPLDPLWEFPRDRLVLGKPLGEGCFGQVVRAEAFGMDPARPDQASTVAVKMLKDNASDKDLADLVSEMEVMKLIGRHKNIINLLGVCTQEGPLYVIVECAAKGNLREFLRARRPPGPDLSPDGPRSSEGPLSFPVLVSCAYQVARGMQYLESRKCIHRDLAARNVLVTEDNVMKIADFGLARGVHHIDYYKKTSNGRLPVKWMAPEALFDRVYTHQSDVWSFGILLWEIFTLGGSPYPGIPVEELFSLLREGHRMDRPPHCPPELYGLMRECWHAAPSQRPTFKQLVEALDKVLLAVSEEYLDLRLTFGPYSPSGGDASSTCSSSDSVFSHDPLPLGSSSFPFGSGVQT
For series [3], the system named is Rattus norvegicus. Kind of series: AUC (0 to infinity) in Sprague-Dawley rat at 25 mg/kg administered via oral gavage measured up to 72 hrs by LC/MS analysis. The settings on record: in vivo. The class given is ADME, organism-based. Further details: dose 25 mg/kg, route oral, time infinity. A digest of the protocol: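 Male Sprague-Dawley rats, 4–6 weeks old, acclimatised 1 week, were dosed iv at 5 mg/kg or by oral gavage at 25 mg/kg. Vehicle was 2% DMSO, 4% EtOH, 4% castor oil, 90% H2O. Blood was drawn by orbital sinus puncture from 2 min to 72 h into heparinized tubes. Plasma was assayed by LC/MS with propranolol as internal standard. Three animals per group.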

Series [4] relates to RAW264.7. In words: Downregulation of IL10 mRNA expression in mouse RAW264.7 cells after 48 hrs by qRT-PCR analysis relative to DMSO. The class given is functional, cell-based. A digest of the protocol: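 RAW264.7 macrophages were treated 48 h with compound at 0.08, 0.4 or 2.0 μM, or DMSO vehicle. Total RNA was extracted with TRIzol and transcripts were quantified by qRT-PCR using gene-specific primers. Run three times, each in triplicate.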

The species entered for series [5] is Homo sapiens. Kind of series: Selectivity ratio of IC50 for recombinant cytoplasmic human His-tagged KIT expressed in baculovirus to IC50 for recombinant human His-tagged CSF1R cytoplasmic domain (538 to 910 residues) expressed in baculovirus.
In series [6] the test system is RAW264.7. In words: Antimigratory activity against mouse RAW264.7 cells assessed as inhibition of human LNCaP-MDV-CM mediated macrophage migration at 2.5 uM after 24 hrs by crystal violet staining based transwell assay relative to control. The format is functional. The settings on record: RAW264.7, 24 h. A digest of the protocol:
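RAW264.7 cells, (2−4) × 10^5, were placed serum-free in the upper insert of a transwell. The lower chamber held conditioned medium from LNCaP cells grown 48 h in 10% FBS RPMI 1640 with 10 μM MDV3100 or DMSO. Compound at 0.625–5.0 μM was added to the top chamber for 24 h at 37 °C. Migrated cells were fixed in methanol, stained with 0.25% crystal violet and counted in six random fields at 200×. Three independent experiments.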

Series [7] concerns the target Fibroblast growth factor receptor 3 (Homo sapiens, UniProt P22607). In words: Inhibition of cytoplasmic recombinant human His-tagged FGFR3 (399 to 806 residues) expressed in baculovirus using tyr4 peptide as substrate after 1 hr by FRET-based Z'-Lyte assay.

Sequence of Fibroblast growth factor receptor 3 (P22607 whole entry, the tested form may be a part): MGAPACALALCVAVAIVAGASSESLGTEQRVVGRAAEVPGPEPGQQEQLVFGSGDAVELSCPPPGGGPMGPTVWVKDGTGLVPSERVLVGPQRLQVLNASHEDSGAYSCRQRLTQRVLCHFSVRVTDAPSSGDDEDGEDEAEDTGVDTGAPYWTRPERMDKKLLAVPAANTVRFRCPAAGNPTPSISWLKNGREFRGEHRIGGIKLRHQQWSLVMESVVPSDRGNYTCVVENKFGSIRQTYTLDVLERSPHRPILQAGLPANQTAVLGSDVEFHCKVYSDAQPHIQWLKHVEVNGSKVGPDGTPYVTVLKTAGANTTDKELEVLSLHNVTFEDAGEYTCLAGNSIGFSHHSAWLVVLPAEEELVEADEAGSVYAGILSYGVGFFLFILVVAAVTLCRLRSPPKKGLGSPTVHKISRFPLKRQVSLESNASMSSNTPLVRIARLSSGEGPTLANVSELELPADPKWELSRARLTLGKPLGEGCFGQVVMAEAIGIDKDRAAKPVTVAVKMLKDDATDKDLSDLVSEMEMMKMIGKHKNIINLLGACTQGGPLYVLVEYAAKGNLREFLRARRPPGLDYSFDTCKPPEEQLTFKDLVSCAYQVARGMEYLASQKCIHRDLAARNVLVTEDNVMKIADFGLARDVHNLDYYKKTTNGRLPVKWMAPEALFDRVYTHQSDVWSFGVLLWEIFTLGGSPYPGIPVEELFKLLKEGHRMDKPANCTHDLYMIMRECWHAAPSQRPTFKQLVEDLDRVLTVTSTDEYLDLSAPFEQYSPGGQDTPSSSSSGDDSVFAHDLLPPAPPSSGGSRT

Take `CCC(=O)N1CC[C@H](N2C(=O)N(c3cc(OC)ccc3Cl)Cc3cnc(Nc4ccc(N5CCN(C6COC6)CC5)c(C)c4)nc32)C1`: the Ratio IC50 in series [1] was 120; in series [5] it was 10 to 35. For the same molecule, the half-maximal inhibitory concentration (IC50) in series [2] came to 0.167 µM; in series [7] it was 0.0402 µM. In series [3], this molecule returned an AUC of 6462 ng·h/mL. Moreover, the Activity entry in series [4] was “Dose-dependent effect”. Further, the inhibition at 2.5 µM in series [6] came out at 60.6%.
